From PubChem BioAssay
Hits are enriched below; roughly 3.9% of the tested compounds scored in any of these assays.
Pf gametocyte = kills late stage P. falciparum gametocytes; P. falciparum stage V gametocytes, ATP luminescence, 24 h; 0.065% of 150,000 active; AID 743093; inhibition, % at 10.9 µM;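 active = inhibition above the mean plus 3 SD of compounds within the control limits, set per campaign, cut at about 38% in these data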;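 also: 0% = DMSO wells and 100% = medium only without gametocytes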
STAT1 blocker = STAT1 signaling inhibition; NIH 3T3 STAT1-luciferase reporter, IFN-gamma, luminescence; inhibition, % at 5.5 µM; 0.35% of 200,000 active;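 active = inhibition above a set limit, the mean inhibition across all tested compounds plus 3 SD, cut at about 34% in these data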;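 also: 0% = IFN-gamma with DMSO and 100% = IFN-gamma with 300 µM nifuroxazide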
NF-kB expr up = raises NF-kB expression in human neuronal cells. NF-kB reporter expression; stronger effect = higher value. fold change at 12.5 µM. 1.6% of 190,000 active. AID 1239; in the data active = fold change above about 3.3
STAT1 activator = increases IFN-gamma driven STAT1 reporter signal. activation (% of control), % at 5.5 µM. 2.6% of 200,000 active. NIH 3T3 STAT1-luciferase reporter, luminescence; 100% = IFN-gamma alone, no compound;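 active = activation above the screen-wide mean activation plus 3 SD, cut at about 130% in these data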;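 also: raw ratio to IFN-gamma control signal so 100% means no change and 0% no light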
STAT3 activator = STAT3 signaling activation; U3A cells, IL-6 STAT3-luciferase reporter, luminescence; 100% = signal with IL-6 EC80 alone; AID 871; activation (% of control), % at 5.6 µM; 0.91% of 190,000 active;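 active = activation above the screen-wide mean of compound activation plus 3 SD, cut at about 130% in these data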;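 also: 0% = background luminescence of wells with medium and substrate only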
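Material: human STAT1-deficient U3A cells with stable STAT3-luciferase reporter / Probe or stimulus: IL-6 stimulus at 33 ng/mL final / Schedule: 1 h compound pre-exposure, 6 h IL-6 stimulation, 37 °C / Technique: luminescence / Read-out basis: percent of IL-6-only median luminescence / Control set: IL-6-only high control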
APP 5'UTR act = activates APP 5'UTR luciferase reporter; activation, % at 2 µM; 1% of 190,000 active; SH-SY5Y APP 5'UTR luciferase reporter, luminescence; zero percent = DMSO vehicle wells;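 active = activation above a set limit, based on mean plus 3 SD of controls, cut at about 140% in these data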
STAT1 activ conf = confirmation of STAT1 signaling activators | 97% of 1,200 active | AID 1262 | shares compounds with STAT1 activator | NIH 3T3 STAT1-luciferase reporter, IFN-gamma potentiation, luminescence; 100% = IFN-gamma EC80 alone, no compound | activation (% of control), % at 5.7 µM;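 active = activation above a set limit carried over from the earlier primary STAT1 screen, cut at about 140% in these data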;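 also: simple ratio to median IFN-gamma plus DMSO wells so 0% means no light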
NFkB act STAT1ct = activates NF-kappaB, counter-screen to STAT1 activators; shares compounds with STAT1 activator; HEK293T NF-kB luciferase reporter, TNF-alpha stimulated, luminescence; 100% = TNF-alpha with vehicle only; activation (% of control), % at 5.7 µM; 43% of 1,200 active; AID 1306;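 active = activation above the mean of solvent-only control wells plus 3 SD, set per campaign, cut at about 130% in these data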;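 also: TNF-alpha given at a submaximal dose yielding about 80% of full reporter signal; values are well signal over median control so 100% means no change and 0% no light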
STAT3 act STAT1c = counter-screen for STAT1 activators: human STAT3 activation | shares compounds with STAT1 activator | U3A cells STAT3-luciferase reporter, IL-6, luminescence; cells lack STAT1; 100 = IL-6 alone, no compound effect | activation (% of control), % at 5.7 µM | 46% of 1,200 active | AID 1316;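 active = activation above the solvent-only control well mean plus 3 SD, set per plate batch, cut at about 110% in these data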;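 also: 0% = no luminescence and 100% = median IL-6 plus DMSO wells; higher means more STAT3 reporter activation so hits are non-selective activators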
* marks the source's active call; other numbers are inactive results.

Results for COc1cc(OC)cc(-n2nnnc2SCC(=O)Nc2nc3c(s2)CCCC3)c1 ?
STAT1 blocker: -1; NF-kB expr up: 1.2; STAT1 activator: 100; STAT3 activator: 101; APP 5'UTR act: -4

How did Nc1c(Cl)ncnc1N/N=C/c1ccnc2ccccc12 do in these assays?
STAT1 blocker: -11; NF-kB expr up: 1.1; STAT1 activator: 110; STAT3 activator: 80; APP 5'UTR act: 24

What do the screens show for `COc1ccccc1NC(=O)Nc1cc(F)ccc1F`?
STAT1 blocker: -8; NF-kB expr up: 1.3; STAT1 activator: 108; STAT3 activator: 96; APP 5'UTR act: 22

What do the screens show for `CC(=O)NC12CC3CC(C1)CC(C(=O)OCC(=O)c1ccc4c(c1)OCCO4)(C3)C2`?
Pf gametocyte: -67; STAT1 blocker: -67; NF-kB expr up: 3.1; STAT1 activator: 161*; STAT3 activator: 111; APP 5'UTR act: 156*; STAT1 activ conf: 212*; NFkB act STAT1ct: 125; STAT3 act STAT1c: 124*

Results for Cn1cccc1C(=O)C(=O)Nc1ccc(F)c(F)c1 ?
Pf gametocyte: -9; STAT1 blocker: -60; NF-kB expr up: 5.2*; STAT1 activator: 154*; STAT3 activator: 94; APP 5'UTR act: 139*; STAT1 activ conf: 193*; NFkB act STAT1ct: 133; STAT3 act STAT1c: 107

How did O=C(Nc1ccc2c(c1)Cc1ccccc1-2)c1ccco1 do in these assays?
STAT1 blocker: -81; NF-kB expr up: 4*; STAT1 activator: 174*; STAT3 activator: 87; APP 5'UTR act: 179*; STAT1 activ conf: 211*; NFkB act STAT1ct: 139*; STAT3 act STAT1c: 102

How did CN(NC(=O)c1ccccc1Cl)c1ncc(C(F)(F)F)cc1Cl do in these assays?
Pf gametocyte: -18

How did Cc1cccc(N/C=C/c2onc(C)c2[N+](=O)[O-])c1 do in these assays?
STAT1 blocker: -57; NF-kB expr up: 1.1; STAT1 activator: 155*; STAT3 activator: 115; APP 5'UTR act: 16; STAT1 activ conf: 199*; NFkB act STAT1ct: 141*; STAT3 act STAT1c: 107

Results for CCOC(=O)c1sc(N/N=C/c2ccccc2)nc1C ?
Pf gametocyte: -7; STAT1 blocker: -56; NF-kB expr up: 2.6; STAT1 activator: 152*; STAT3 activator: 111; APP 5'UTR act: 134; STAT1 activ conf: 183*; NFkB act STAT1ct: 134*; STAT3 act STAT1c: 107

How did COc1ccc(CNc2nc3ccccc3s2)cc1OC do in these assays?
Pf gametocyte: -7

How did CCOC(=O)/C(C#N)=C/c1cc(C)n(-c2ccccc2)c1C do in these assays?
STAT1 blocker: -41; NF-kB expr up: 1.2; STAT1 activator: 165*; STAT3 activator: 77; APP 5'UTR act: 153*; STAT1 activ conf: 255*; NFkB act STAT1ct: 115; STAT3 act STAT1c: 105

How did Cc1ccc(S(=O)(=O)N(c2ccccc2)C2CCS(=O)(=O)C2)cc1 (stereo not given) do in these assays?
Pf gametocyte: 3; STAT1 blocker: -2; NF-kB expr up: 1.2; STAT1 activator: 102; STAT3 activator: 100; APP 5'UTR act: -9

How did C(=C\c1nc(-c2ccccc2)no1)/c1ccccc1 do in these assays?
Pf gametocyte: -22; STAT1 blocker: -60; NF-kB expr up: 8.6*; STAT1 activator: 154*; STAT3 activator: 82; APP 5'UTR act: 135*; STAT1 activ conf: 207*; NFkB act STAT1ct: 121; STAT3 act STAT1c: 101

How did CN(C)c1ccc(N=C/C=C2/N(C)c3ccccc3C2(C)C)cc1 do in these assays?
Pf gametocyte: -23; STAT1 blocker: -80; NF-kB expr up: 0.6; STAT1 activator: 173*; STAT3 activator: 82; APP 5'UTR act: 164*; STAT1 activ conf: 121; NFkB act STAT1ct: 117; STAT3 act STAT1c: 110

How did COc1ccc(N=Cc2sc(O)c3ccccc23)cc1 do in these assays?
Pf gametocyte: 7; STAT1 blocker: -82; NF-kB expr up: 13*; STAT1 activator: 173*; STAT3 activator: 103; APP 5'UTR act: 214*; STAT1 activ conf: 331*; NFkB act STAT1ct: 154*; STAT3 act STAT1c: 104

Results for Cc1cnc(NC(=O)COc2ccccc2)s1 ?
Pf gametocyte: 24; STAT1 blocker: -72; NF-kB expr up: 4.3*; STAT1 activator: 166*; STAT3 activator: 82; APP 5'UTR act: 168*; STAT1 activ conf: 179*; NFkB act STAT1ct: 130; STAT3 act STAT1c: 101

Results for O=C(O)CC/C(=N/NC(=O)c1cccs1)c1ccccc1 ?
Pf gametocyte: -9; STAT1 blocker: -64; NF-kB expr up: 2.3; STAT1 activator: 157*; STAT3 activator: 86; APP 5'UTR act: 92; STAT1 activ conf: 134*; NFkB act STAT1ct: 112; STAT3 act STAT1c: 102

Results for c1ccc(Cn2c(-c3ccco3)nc3nc4ccccc4nc32)cc1 ?
STAT1 blocker: -58; NF-kB expr up: 2.1; STAT1 activator: 152*; STAT3 activator: 102; APP 5'UTR act: 61; STAT1 activ conf: 158*; NFkB act STAT1ct: 127; STAT3 act STAT1c: 115*

How did Cc1nn(C(CC(=O)O)C(=O)O)c(C)c1Br (stereo not given) do in these assays?
Pf gametocyte: 2; STAT1 blocker: 3; NF-kB expr up: 1; STAT1 activator: 97; STAT3 activator: 92; APP 5'UTR act: -4

How did Cc1nn(-c2ccccn2)c2c1C(c1c(F)cccc1Cl)C1=C(N2)c2ccccc2C1=O (stereo not given) do in these assays?
STAT1 blocker: 12; NF-kB expr up: 1.3; STAT1 activator: 89; STAT3 activator: 108; APP 5'UTR act: -2

How did O=C(Nc1nc(-c2ccccc2)nc2ccccc12)c1ccc(F)cc1 do in these assays?
STAT1 blocker: -1; NF-kB expr up: 1.1; STAT1 activator: 100; STAT3 activator: 82; APP 5'UTR act: -45

What do the screens show for `NNc1ncnc2c1cnn2-c1ccccc1`?
STAT1 blocker: 0; NF-kB expr up: 0.76; STAT1 activator: 100; STAT3 activator: 109; APP 5'UTR act: -5

How did COCCCN(C(C)=O)c1nc(-c2ccc(OC)cc2)cs1 do in these assays?
Pf gametocyte: 8; STAT1 blocker: -61; NF-kB expr up: 2.1; STAT1 activator: 156*; STAT3 activator: 109; APP 5'UTR act: 8; STAT1 activ conf: 145*; NFkB act STAT1ct: 100; STAT3 act STAT1c: 112*

How did CC(CNC(=O)c1ccccc1Cl)c1ccccc1 (stereo not given) do in these assays?
Pf gametocyte: -11
